# Source: ChEMBL document CHEMBL1765051 (J Med Chem, 2011)
# pEC50, pIC50: −log10 of the molar value.
# Experiments:
# [1] = system: Human immunodeficiency virus 2; assay: Antiviral activity against wild type HIV2 infected in human CEM cells assessed as inhibition of syncytia formation; type: functional, organism-based; settings: Human immunodeficiency virus 2, CCRF-CEM
# [2] = system: Human immunodeficiency virus 1; assay: Antiviral activity against wild type HIV1 infected in human CEM cells assessed as inhibition of syncytia formation; type: functional, organism-based; settings: Human immunodeficiency virus 1, CCRF-CEM
# [3] = target: Human immunodeficiency virus type 1 reverse transcriptase (Human immunodeficiency virus 1, UniProt Q72547); assay: Inhibition of wild type HIV-1 reverse transcriptase-mediated polymerization reaction after 30 mins
# [4] = target: Human immunodeficiency virus type 1 reverse transcriptase (Human immunodeficiency virus 1, UniProt Q72547, E138K); assay: Inhibition of HIV-1 reverse transcriptase E138K mutant-mediated polymerization reaction after 30 mins
# Outline: (§1)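 Recombinant mutant HIV-1 RT started reactions containing 50 mM Tris-HCl pH 7.8, 5 mM DTT, 300 mM glutathione, 0.5 mM EDTA, 150 mM KCl, 5 mM MgCl2, BSA, 0.06% Triton X-100, 2.8 μM [3H]dGTP, 0.1 mM poly(rC)/oligo(dG) and varying compound. Incubated 30 min at 37°C, stopped with yeast RNA/pyrophosphate/TCA, acid-insoluble radioactivity counted; IC50 = 50% polymerization inhibition; mean ± SD, ≥2 independent experiments.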
# [5] = Inhibition of HIV-1 reverse transcriptase […] and E138K mutant-mediated polymerization reaction after 30 mins; design: species or system Human immunodeficiency virus 1; outline: as §1
# [6] = target: Human immunodeficiency virus type 1 reverse transcriptase (Human immunodeficiency virus 1, UniProt Q72547, K101E); assay: Inhibition of HIV-1 reverse transcriptase K101E mutant-mediated polymerization reaction after 30 mins; outline: as §1
# [7] = system: Human immunodeficiency virus 1; assay: Ratio of EC50 for HIV1 3B harboring reverse transcriptase Y181C mutant to EC50 for wild type HIV1 3B; type: functional
# [8] = system: Human immunodeficiency virus 1; assay: Ratio of EC50 for HIV1 3B harboring reverse transcriptase Y188L mutant to EC50 for wild type HIV1 3B; type: functional
# [9] = system: Human immunodeficiency virus 1; assay: Antiviral activity against HIV1 3B harboring reverse transcriptase Y181I mutant infected in human CEM cells assessed as inhibition of syncytia formation; type: functional, organism-based; settings: Human immunodeficiency virus 1, 3B, CCRF-CEM
# [10] = system: Human immunodeficiency virus 1; assay: Ratio of EC50 for HIV1 3B harboring reverse transcriptase G190E mutant to EC50 for wild type HIV1 3B; type: functional
# [11] = system: Human immunodeficiency virus 1; assay: Ratio of EC50 for HIV1 3B harboring reverse transcriptase E138K mutant to EC50 for wild type HIV1 3B; type: functional
# [12] = system: Human immunodeficiency virus 1; assay: Antiviral activity against HIV1 3B harboring reverse transcriptase V179N mutant infected in human CEM cells assessed as inhibition of syncytia formation; type: functional, organism-based; settings: Human immunodeficiency virus 1, 3B, CCRF-CEM
# [13] = system: Human immunodeficiency virus 1; assay: Antiviral activity against wild type HIV1 3B infected in human CEM cells assessed as inhibition of syncytia formation; type: functional, organism-based; settings: Human immunodeficiency virus 1, 3B, CCRF-CEM
# [14] = system: Human immunodeficiency virus 1; assay: Ratio of EC50 for HIV1 3B harboring reverse transcriptase V106A mutant to EC50 for wild type HIV1 3B; type: functional
# [15] = system: Human immunodeficiency virus 1; assay: Antiviral activity against HIV1 3B harboring reverse transcriptase L100I mutant infected in human CEM cells assessed as inhibition of syncytia formation; type: functional, organism-based; settings: Human immunodeficiency virus 1, 3B, CCRF-CEM
# [16] = system: Human immunodeficiency virus 1; assay: Ratio of EC50 for HIV1 3B harboring reverse transcriptase K103N mutant to EC50 for wild type HIV1 3B; type: functional
# [17] = system: Human immunodeficiency virus 1; assay: Antiviral activity against HIV1 3B harboring reverse transcriptase V106A mutant infected in human CEM cells assessed as inhibition of syncytia formation; type: functional, organism-based; settings: Human immunodeficiency virus 1, 3B, CCRF-CEM
# [18] = system: Human immunodeficiency virus 1; assay: Antiviral activity against HIV1 3B harboring reverse transcriptase N136A/Q/K mutant infected in human CEM cells assessed as inhibition of syncytia formation; type: functional, organism-based; settings: Human immunodeficiency virus 1, 3B, CCRF-CEM
# [19] = system: Human immunodeficiency virus 1; assay: Antiviral activity against HIV1 3B harboring reverse transcriptase E138D mutant infected in human CEM cells assessed as inhibition of syncytia formation; type: functional, organism-based; settings: Human immunodeficiency virus 1, 3B, CCRF-CEM
# [20] = system: Human immunodeficiency virus 1; assay: Antiviral activity against HIV1 3B harboring reverse transcriptase Y181C mutant infected in human CEM cells assessed as inhibition of syncytia formation; type: functional, organism-based; settings: Human immunodeficiency virus 1, 3B, CCRF-CEM
# [21] = system: Human immunodeficiency virus 1; assay: Ratio of EC50 for HIV1 3B harboring reverse transcriptase N136A/Q/K mutant to EC50 for wild type HIV1 3B; type: functional
# [22] = system: Human immunodeficiency virus 1; assay: Antiviral activity against HIV1 3B harboring reverse transcriptase Y188L mutant infected in human CEM cells assessed as inhibition of syncytia formation; type: functional, organism-based; settings: Human immunodeficiency virus 1, 3B, CCRF-CEM
# [23] = system: Human immunodeficiency virus 1; assay: Ratio of EC50 for HIV1 3B harboring reverse transcriptase Y188H mutant to EC50 for wild type HIV1 3B; type: functional
# [24] = system: Human immunodeficiency virus 1; assay: Antiviral activity against HIV1 3B harboring reverse transcriptase G190E mutant infected in human CEM cells assessed as inhibition of syncytia formation; type: functional, organism-based; settings: Human immunodeficiency virus 1, 3B, CCRF-CEM
# [25] = system: Human immunodeficiency virus 1; assay: Antiviral activity against HIV1 3B harboring reverse transcriptase Y188H mutant infected in human CEM cells assessed as inhibition of syncytia formation; type: functional, organism-based; settings: Human immunodeficiency virus 1, 3B, CCRF-CEM
# [26] = system: Human immunodeficiency virus 1; assay: Antiviral activity against HIV1 3B harboring reverse transcriptase E138K mutant infected in human CEM cells assessed as inhibition of syncytia formation; type: functional, organism-based; settings: Human immunodeficiency virus 1, 3B, CCRF-CEM
# [27] = system: Human immunodeficiency virus 1; assay: Ratio of EC50 for HIV1 3B harboring reverse transcriptase L100I mutant to EC50 for wild type HIV1 3B; type: functional
# [28] = system: Human immunodeficiency virus 1; assay: Antiviral activity against HIV1 3B harboring reverse transcriptase K103N mutant infected in human CEM cells assessed as inhibition of syncytia formation; type: functional, organism-based; settings: Human immunodeficiency virus 1, 3B, CCRF-CEM
# [29] = system: Human immunodeficiency virus 1; assay: Ratio of EC50 for HIV1 3B harboring reverse transcriptase Y181I mutant to EC50 for wild type HIV1 3B; type: functional
smiles,measurement,setting,value
Cc1cn([C@@H]2O[C@H](CO[Si](C)(C)C(C)(C)C)[C@@]3(OS(=O)(=O)C=C3N)[C@H]2O[Si](C)(C)C(C)(C)C)c(=O)[nH]c1=S,pEC50,[1],< 5.70
same,pEC50,[2],6.77
Cc1cn([C@@H]2O[C@H](CO[Si](C)(C)C(C)(C)C)[C@]3(C=CS(=O)(=O)O3)[C@H]2O[Si](C)(C)C(C)(C)C)c(=O)n(C)c1=O,pEC50,[1],< 5.70
same,pIC50,[3],5.48
same,pEC50,[2],6.82
Cc1cn([C@@H]2O[C@H](CO[Si](C)(C)C(C)(C)C)[C@@]3(OC(=O)N=C3N)[C@H]2O[Si](C)(C)C(C)(C)C)c(=O)n(C)c1=O,pEC50,[1],< 4.46
same,pEC50,[2],5.24
Cc1cn([C@@H]2O[C@H](CO[Si](C)(C)C(C)(C)C)[C@@]3(OS(=O)(=O)C=C3NC(=O)C(N)=O)[C@H]2O[Si](C)(C)C(C)(C)C)c(=O)n(C)c1=O,pEC50,[1],< 5.15
same,pEC50,[2],7.55
CNC(=O)CCCCn1c(=O)c(C)cn([C@@H]2O[C@H](CO[Si](C)(C)C(C)(C)C)[C@@]3(OS(=O)(=O)C=C3N)[C@H]2O[Si](C)(C)C(C)(C)C)c1=O,pEC50,[1],< 5.00
CC(C)(C)[Si](C)(C)OC[C@H]1O[C@@H](n2cnc3c(N)ncnc32)[C@H](O[Si](C)(C)C(C)(C)C)[C@]12OS(=O)(=O)C=C2N,pEC50,[1],< 5.00
same,pEC50,[2],7.30
Nc1nc2c(ncn2[C@H]2CC[C@@H](COP(=O)(O)OP(=O)(O)OP(=O)(O)O)O2)c(=O)[nH]1 [DIDEOXY GUANOSINE TRIPHOSPHATE],pIC50,[4],6.65
same,pIC50,[3],6.65
same,IC50,[5],0.14 µg/mL
same,pIC50,[6],6.61
Cc1cn([C@@H]2O[C@H](CO[Si](C)(C)C(C)(C)C)[C@@]3(NS(=O)(=O)N=C3N)[C@H]2O[Si](C)(C)C(C)(C)C)c(=O)n(C)c1=O,pEC50,[1],< 5.15
same,pEC50,[2],5.28
CNC(=O)c1cnnn1[C@@H]1O[C@H](CO[Si](C)(C)C(C)(C)C)[C@@]2(OS(=O)(=O)C=C2N)[C@H]1O[Si](C)(C)C(C)(C)C,pEC50,[1],< 5.15
same,pEC50,[2],7.10
Cc1cn([C@@H]2O[C@H](CO[Si](C)(C)C(C)(C)C)[C@@]3(OS(=O)(=O)C=C3N)[C@H]2O[Si](C)(C)C(C)(C)C)c(=O)n(C)c1=O,Ratio EC50,[7],30
same,Ratio EC50,[8],30
same,EC50,[9],> 10 µg/mL
same,Ratio EC50,[10],30
same,pIC50,[4],< 3.78
same,Ratio EC50,[11],30
same,EC50,[12],0.22 µg/mL
same,EC50,[13],0.03 µg/mL
same,Ratio EC50,[14],30
same,pEC50,[1],< 3.60
same,EC50,[15],0.07 µg/mL
same,Ratio EC50,[16],7
same,EC50,[17],1.9 µg/mL
same,pIC50,[3],5.62
same,EC50,[18],> 50 µg/mL
same,pEC50,[2],7.40
same,IC50,[5],> 100 µg/mL
same,EC50,[19],0.01 µg/mL
same,EC50,[20],2 µg/mL
same,pIC50,[6],< 3.78
same,Ratio EC50,[21],30
same,EC50,[22],> 10 µg/mL
same,Ratio EC50,[23],30
same,EC50,[24],> 10 µg/mL
same,EC50,[25],> 3.3 µg/mL
same,EC50,[26],> 3 µg/mL
same,Ratio EC50,[27],7
same,EC50,[28],0.23 µg/mL
same,Ratio EC50,[29],30
CC1=CN([C@@H]2O[C@H](CO[Si](C)(C)C(C)(C)C)[C@@]3(OS(=O)(=O)C=C3N)[C@H]2O[Si](C)(C)C(C)(C)C)C(=O)NC1,pEC50,[1],< 5.00
same,pEC50,[2],7.00
Cc1cn([C@@H]2O[C@H](CO[Si](C)(C)C(C)(C)C)[C@@]3(OS(=O)(=O)C=C3N)[C@H]2O[Si](C)(C)C(C)(C)C)c(=O)[nH]c1=O,Ratio EC50,[7],30
same,Ratio EC50,[8],30
same,EC50,[9],> 10 µg/mL
same,Ratio EC50,[10],30
same,pIC50,[4],< 3.77
same,Ratio EC50,[11],30
same,EC50,[12],0.22 µg/mL
same,EC50,[13],0.03 µg/mL
same,Ratio EC50,[14],30
same,pEC50,[1],< 4.70
same,EC50,[15],0.07 µg/mL
same,Ratio EC50,[16],7
same,EC50,[17],1.9 µg/mL
same,EC50,[18],> 50 µg/mL
same,IC50,[5],> 100 µg/mL
same,EC50,[19],0.01 µg/mL
same,EC50,[20],2 µg/mL
same,pIC50,[6],≤ 3.77
same,Ratio EC50,[21],30
same,EC50,[22],> 10 µg/mL
same,Ratio EC50,[23],30
same,EC50,[24],> 10 µg/mL
same,EC50,[25],> 3.3 µg/mL
same,EC50,[26],> 3 µg/mL
same,Ratio EC50,[27],7
same,EC50,[28],0.23 µg/mL
same,Ratio EC50,[29],30
Cn1cnc2c(ncn2[C@@H]2O[C@H](CO[Si](C)(C)C(C)(C)C)[C@@]3(OS(=O)(=O)C=C3N)[C@H]2O[Si](C)(C)C(C)(C)C)c1=O,pEC50,[1],< 3.82
same,pEC50,[2],7.22
